Series [1] in a line: Aqueous solubility of the compound at pH 2. It is filed as physicochemical. Conditions: buffer.
Series [2] is described as follows: Aqueous solubility of the compound at pH 6.5. It is filed as physicochemical. Conditions: buffer.
In series [3] the test system is Plasmodium falciparum. The experiment in a line: Antiplasmodial activity against Plasmodium falciparum K1 by [3H]hypoxanthine incorporation assay. Format: functional, organism-based. An outline of the steps: (§1)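 Modified [3H]-hypoxanthine incorporation assay on P. falciparum asexual cultures, chloroquine and artesunate as references in every run. IC50 values are means of ≥2 independent experiments; individual values mostly within 2-fold (maximum 3-fold).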

The subject of series [4] is Plasmodium falciparum. The experiment in a line: Antiplasmodial activity against Plasmodium falciparum NF54 by [3H]hypoxanthine incorporation assay. Format: functional, organism-based. An outline of the steps: as §1
The test system of the next series is CHO. The series is described as follows: Cytotoxicity against CHO cells. It is filed as cell-based, Cricetulus griseus. Conditions: chinese hamster.
A short description of series [5]: Selectivity index, ratio of IC50 for CHO cells to IC50 for Plasmodium falciparum. Format: toxicity, cell-based. Conditions: hamster, read-out: Ratio IC50.
Series [6] deals with Voltage-gated inwardly rectifying potassium channel KCNH2 (Homo sapiens, UniProt Q12809). The series is described as follows: Inhibition of human ERG channel by patch clamp technique. For orientation: Patch clamp records ionic current or voltage across a cell membrane.
The subject of series [7] is Liver microsome. The series is described as follows: Metabolic stability in human liver microsomes assessed as compound remaining after 30 mins. It is filed as ADME. Conditions: 0.5 h. The procedure, abridged: (§2)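 One-point microsomal stability test: compound incubated 30 min with human, rat or mouse liver microsomes; percentage of parent remaining measured.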
For series [8], the system named is Liver microsome. The experiment in a line: Metabolic stability in rat liver microsomes assessed as compound remaining after 30 mins. It is filed as ADME. Conditions: 0.5 h. The procedure, abridged:
as §2
(In general: Liver microsomes are a subcellular fraction often used to study metabolism.)

The test system of the next series is Liver. The series is described as follows: Metabolic stability in mouse liver microsomes assessed as compound remaining after 30 mins. It is filed as ADME. Conditions: 0.5 h. The procedure, abridged:
as §2

Series [9] deals with Plasmodium berghei. The experiment in a line: Antimalarial activity against Plasmodium berghei ANKA infected in mouse assessed as reduction in parasitemia at 50 mg/kg/day, po qd administered for 4 days relative to control. Format: functional. Set-up: Activity: scale not given: the % may be the effect or the level left. The procedure, abridged: (§3)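 Mice (n = 3) infected with GFP-transfected P. berghei ANKA; compound in HPMC suspension vehicle given orally once daily at 4, 24, 48 and 72 h after infection. Blood collected day 4 (96 h post-infection); parasitemia by flow cytometry (detection limit 0.1%). Activity = difference in mean % parasitemia between control and treated groups, as % of control.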

Series [10] is described as follows: Plasma concentration in mouse infected with Plasmodium berghei ANKA at 50 mg/kg/day, po after 4 hrs by HPLC analysis. It is filed as ADME, organism-based. More on the design: route oral. An outline of the steps: (§4)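 P. berghei-infected mice dosed orally at 50 mg/kg daily for 4 days; blood sampled 1, 4 and 24 h after the first dose and analysed by HPLC for drug levels.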

Series [11] can be described thus: Plasma concentration in mouse infected with Plasmodium berghei ANKA at 50 mg/kg/day, po after 24 hrs by HPLC analysis. Format: ADME, organism-based. Set-up: route oral. An outline of the steps: as §4
Series [12] relates to CHO cells (Cricetulus griseus). The series is described as follows: Cytotoxicity against Chinese hamster CHO cells.
Series [13] deals with CHO cells (Cricetulus griseus). The experiment in a line: Selectivity index, ratio of IC50 for Chinese hamster CHO cells to IC50 for Plasmodium falciparum.
The nature of series [14]: Apparent half life in Sprague-Dawley rat at 3.6 mg/kg, iv. It is filed as ADME, organism-based. Particulars: in vivo. Set-up: dose 3.6 mg/kg, route intravenous. An outline of the steps: (§5)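 Adult male Sprague-Dawley rats fasted overnight; dose 3.6 mg/kg prepared fresh, dissolved in water/0.01 M HCl/propylene glycol/ethanol/Tween 80 (1:2:1:0.1:0.1), given orally (1 mL) or intravenously (350 µL). Food returned 5 h post-dose. Heparinized blood taken at set time points, plasma held at -80°C, analysed by LC/MS/MS; parameters by non-compartmental analysis.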

Series [15] is described as follows: Volume of distribution at steady state in Sprague-Dawley rat at 3.6 mg/kg, iv. Conditions: in vivo, read-out: Vdss. It is filed as ADME, organism-based. More on the design: dose 3.6 mg/kg, route intravenous. The procedure, abridged:
as §5

Series [16] deals with Rattus norvegicus. The experiment in a line: AUC (0 to infinity) in Sprague-Dawley rat at 3.6 mg/kg, iv. Format: ADME, organism-based, Plasma. More on the design: time infinity, dose 3.6 mg/kg, route intravenous. Particulars: in vivo. The procedure, abridged:
as §5

For series [17], the system named is Rattus norvegicus. The experiment in a line: AUC (0 to infinity) in Sprague-Dawley rat at 3.6 mg/kg, po. It is filed as ADME, organism-based, Plasma. Set-up: time infinity, dose 3.6 mg/kg, route oral. Particulars: in vivo. An outline of the steps: as §5
Series [18] is described as follows: (§6) Cmax in Sprague-Dawley rat at 3.6 mg/kg, po. Format: ADME, organism-based. Conditions: Sprague-Dawley, in vivo. More on the design: dose 3.6 mg/kg, route oral. An outline of the steps: as §5
Series [19] can be described thus: (§7) Tmax in Sprague-Dawley rat at 3.6 mg/kg, po. It is filed as ADME, organism-based. More on the design: dose 3.6 mg/kg, route oral. Particulars: Sprague-Dawley, in vivo. The procedure, abridged: as §5
Series [20] concerns Rattus norvegicus. The series is described as follows: (§8) Oral bioavailability in Sprague-Dawley rat at 3.6 mg/kg. It is filed as ADME, organism-based. Conditions: in vivo. The procedure, abridged: as §5
The nature of series [21]: (§9) Apparent half life in Sprague-Dawley rat at 3.6 mg/kg, po. More on the design: dose 3.6 mg/kg, route oral. Format: ADME, organism-based. Particulars: Sprague-Dawley, in vivo, read-out: t1/2(app) (converted). An outline of the steps: as §5
Series [22] deals with Plasmodium berghei. The experiment in a line: Antimalarial activity against Plasmodium berghei ANKA infected in mouse assessed as reduction in parasitemia at 10 mg/kg/day, po qd administered for 4 days relative to control. More on the design: Activity: scale not given: the % may be the effect or the level left. It is filed as functional. An outline of the steps: as §3
Series [23] deals with Plasmodium berghei. The experiment in a line: Antimalarial activity against Plasmodium berghei ANKA infected in mouse assessed as reduction in parasitemia at 3 mg/kg/day, po qd administered for 4 days relative to control. Format: functional. More on the design: Activity: scale not given: the % may be the effect or the level left. The procedure, abridged: as §3
Series [24] is described as follows: Plasma concentration in mouse infected with Plasmodium berghei ANKA at 50 mg/kg/day, po after 1 hr by HPLC analysis. It is filed as ADME, organism-based. More on the design: route oral. The procedure, abridged: as §4
Series [25] deals with Rattus norvegicus. The series is described as §6. Format: ADME, organism-based. Set-up: dose 3.6 mg/kg, route oral. Conditions: in vivo. The procedure, abridged:
as §5

In series [26] the test system is Rattus norvegicus. Described as §7. It is filed as ADME, organism-based. More on the design: dose 3.6 mg/kg, route oral. Particulars: in vivo. The procedure, abridged:
as §5

Series [27] can be described thus: as §8. Particulars: Sprague-Dawley, in vivo. It is filed as ADME, organism-based. An outline of the steps:
as §5

Series [28] relates to Rattus norvegicus. The description is as §9. Conditions: in vivo. More on the design: dose 3.6 mg/kg, route oral. It is filed as ADME, organism-based. The procedure, abridged: as §5

≈ marks a conversion by molar mass, not a printed value.

Voltage-gated inwardly rectifying potassium channel KCNH2, sequence (Q12809 whole entry): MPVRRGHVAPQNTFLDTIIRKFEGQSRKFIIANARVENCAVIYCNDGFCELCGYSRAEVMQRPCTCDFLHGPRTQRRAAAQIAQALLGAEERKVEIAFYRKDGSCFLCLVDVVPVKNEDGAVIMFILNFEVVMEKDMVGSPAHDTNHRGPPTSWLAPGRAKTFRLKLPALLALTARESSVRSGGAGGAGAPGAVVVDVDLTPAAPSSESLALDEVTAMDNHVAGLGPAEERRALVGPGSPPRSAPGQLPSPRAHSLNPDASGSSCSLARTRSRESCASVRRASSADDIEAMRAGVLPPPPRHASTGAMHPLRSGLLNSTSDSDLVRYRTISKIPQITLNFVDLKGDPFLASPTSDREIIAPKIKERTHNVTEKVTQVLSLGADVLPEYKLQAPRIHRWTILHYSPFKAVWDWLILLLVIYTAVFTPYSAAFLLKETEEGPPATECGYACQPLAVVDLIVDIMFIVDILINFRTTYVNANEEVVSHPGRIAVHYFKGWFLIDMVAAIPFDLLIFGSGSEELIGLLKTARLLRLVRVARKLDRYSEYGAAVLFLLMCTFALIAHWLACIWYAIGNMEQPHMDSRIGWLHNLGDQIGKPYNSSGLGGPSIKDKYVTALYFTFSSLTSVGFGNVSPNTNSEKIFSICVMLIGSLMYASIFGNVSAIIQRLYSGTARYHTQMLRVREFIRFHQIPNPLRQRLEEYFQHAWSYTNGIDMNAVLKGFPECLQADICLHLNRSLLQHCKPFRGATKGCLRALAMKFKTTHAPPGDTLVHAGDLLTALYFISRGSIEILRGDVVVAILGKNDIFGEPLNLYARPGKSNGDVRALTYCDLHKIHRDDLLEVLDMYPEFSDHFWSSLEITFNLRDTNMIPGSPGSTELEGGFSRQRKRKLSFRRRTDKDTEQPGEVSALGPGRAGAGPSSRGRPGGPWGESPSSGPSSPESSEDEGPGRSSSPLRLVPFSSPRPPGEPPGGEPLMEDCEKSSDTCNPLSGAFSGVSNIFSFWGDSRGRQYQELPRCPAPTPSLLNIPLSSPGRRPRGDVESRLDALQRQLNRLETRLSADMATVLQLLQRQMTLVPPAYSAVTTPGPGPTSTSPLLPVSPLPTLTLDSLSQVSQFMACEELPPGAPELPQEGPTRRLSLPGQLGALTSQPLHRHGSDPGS

In general, solubility refers to how much of the substance goes into solution per volume. For orientation: IC50 means the concentration that inhibits the measured activity by half. For `CS(=O)(=O)c1ccc(-c2cnc3ccc(-c4cccc(S(=O)(=O)CCCN)c4)nn23)cc1`, the solubility in [1] and in series [2] was more than 200 µM in each case. The IC50 in the series on Plasmodium falciparum [3] is 2.6 nM; in the series with Plasmodium falciparum [4], 3 nM; in series [6] it was more than 33000 nM. Further, the Activity entry is “Non-toxic” with CHO, less than 40% in the series on Plasmodium berghei [9] and “Non-toxic” in series [12]. In addition, the selectivity ratio in series [5] and in series [13] was more than 1000 each time. Further, the Stability result with Liver microsome [7], in the series on Liver microsome [8] and in the series on Liver was “Stable” throughout. For the same molecule, the MSD with Plasmodium berghei [9] is 4 days. The molecule further had a concentration at 4 h in [10] of less than 10 nM. This molecule came in with a concentration at 24 h in series [11] of less than 10 nM.
In general, AUC refers to the area under the concentration-time curve, a measure of exposure. For orientation: Cmax means the highest concentration seen after dosing. A word on the Tmax: it is the time at which the peak concentration occurs. What is called bioavailability is the share of a dose that reaches the circulation, judged against a reference dose that is usually intravenous. On to `C[S+]([O-])c1ccc(-c2cnc3ccc(-c4cccc(S(=O)(=O)C5CC5)c4)nn23)cc1` (stereo not given), for which the values for the half-life in [14] and in [21] were 0.55 h and 4.8 h, respectively. The Vd in series [15] was 0.73 L/kg. Besides, the exposure (AUC) with Rattus norvegicus [16] is 3.3 µM·h; in the series with Rattus norvegicus [17] it was 0.36 µM·h. The Cmax in series [18] worked out at 40 nM. In series [19], the Tmax is 8 h. This molecule returned a bioavailability in the series with Rattus norvegicus [20] of 11%. Besides, the solubility in [1] is 61 µM (≈ 26.7 µg/mL); in series [2], less than 5 µM. Also, in the series with Plasmodium falciparum [4], the IC50 is 1.1 nM. The Activity entry in the series on CHO is reported as “Non-toxic”; with Plasmodium berghei [9], 99.8%; in the series on Plasmodium berghei [22], 99.6%; in the series with Plasmodium berghei [23], 98%; in series [12], “Non-toxic”. The selectivity ratio in series [5] and in series [13] was more than 1000 in each case. Besides, the MSD in the series on Plasmodium berghei [9] was more than 30 days; in the series on Plasmodium berghei [22], 8 days; in the series on Plasmodium berghei [23], 7 days. Further, the concentration at 1 h in [24] came to 80 nM. The same molecule showed a concentration at 4 h in [10] of 20 nM.
For the molecule `CS(=O)(=O)c1ccc(-c2cnc3ccc(-c4cccc(S(=O)(=O)C5CC5)c4)nn23)cc1`, the Vd in [15] was found to be 2.3 L/kg. The AUC with Rattus norvegicus [16] worked out at 121 µM·h; in the series with Rattus norvegicus [17], 27 µM·h. Moreover, the Cmax in the series with Rattus norvegicus [25] was determined as 1500 nM. Besides, the Tmax in the series with Rattus norvegicus [26] stood at 12 h. The bioavailability in series [27] is 24%. The “t1/2(app)” value in the series with Rattus norvegicus [28] came out at 4.8 h. For the same molecule, the solubility in series [1] was 19 µM (≈ 8.62 µg/mL); in [2], less than 5 µM. The IC50 was 0.53 nM in the series on Plasmodium falciparum [3] and 0.88 nM in the series on Plasmodium falciparum [4].
